From ChEMBL document CHEMBL3785020, “Discovery of novel sesquistilbene indanone analogues as potent anti-inflammatory agents” (Eur J Med Chem, 2016)
pIC50: −log10 of the molar value. Values after ≈ are worked out from the molar mass of the structure shown. Active and inactive are the calls of the source. No cut-off for these calls is given here.

Assays:
[1] = system: RAW264.7; experiment: Antiinflammatory activity against LPS-induced mouse RAW264.7 cells assessed as inhibition of NO production at 50 uM preincubated for 4 hrs followed by LPS stimulation for 24 hrs by Griess reaction; assay type: functional
Summary of the method: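 RAW264.7 cells in DMEM with 5% FBS at 37 °C and 5% CO2 were pretreated at 50 µM for 4 h, then stimulated with or without LPS (1 µg/mL) for 24 h. Nitrite in the supernatant was measured by Griess reagent at 540 nm against a NaNO2 standard curve. At least three independent experiments, each in duplicate; means ± SEM.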

[2] = system: RAW264.7; experiment: Antiinflammatory activity against LPS-induced mouse RAW264.7 cells assessed as inhibition of NO production at preincubated for 4 hrs followed by LPS stimulation for 24 hrs by Griess reaction; assay type: functional, cell-based
Summary of the method: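 Cells were pretreated for 4 h, then stimulated with LPS (1 µg/mL) for 24 h. Supernatant was mixed with an equal volume of Griess reagent, and nitrite was read at 540 nm against a NaNO2 standard curve. IC50 was obtained by curve fitting.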

[3] = system: RAW264.7; experiment: Downregulation of TLR4 expression in LPS-induced mouse RAW264.7 cells preincubated with compound followed by LPS-stimulation for 45 mins by Western blot analysis; assay type: functional, cell-based
[4] = system: RAW264.7; experiment: Effect of ERK phosphorylation in LPS-induced mouse RAW264.7 cells preincubated with the compound followed by LPS-stimulation for 45 mins by Western blot analysis; assay type: cell-based
[5] = system: RAW264.7; experiment: Inhibition of JNK phosphorylation in LPS-induced mouse RAW264.7 cells preincubated with the compound followed by LPS-stimulation for 45 mins by Western blot analysis; assay type: cell-based
[6] = target: Transcription factor p65 (Mus musculus) (UniProt Q04207); experiment: Inhibition of LPS-stimulated NFkappaB p65 nuclear translocation in mouse RAW264.7 cells preincubated with compound followed by LPS-stimulation for 2 hrs by Western blot analysis; assay type: cell-based
Sequence of Transcription factor p65 (Mus musculus) (Q04207 whole entry): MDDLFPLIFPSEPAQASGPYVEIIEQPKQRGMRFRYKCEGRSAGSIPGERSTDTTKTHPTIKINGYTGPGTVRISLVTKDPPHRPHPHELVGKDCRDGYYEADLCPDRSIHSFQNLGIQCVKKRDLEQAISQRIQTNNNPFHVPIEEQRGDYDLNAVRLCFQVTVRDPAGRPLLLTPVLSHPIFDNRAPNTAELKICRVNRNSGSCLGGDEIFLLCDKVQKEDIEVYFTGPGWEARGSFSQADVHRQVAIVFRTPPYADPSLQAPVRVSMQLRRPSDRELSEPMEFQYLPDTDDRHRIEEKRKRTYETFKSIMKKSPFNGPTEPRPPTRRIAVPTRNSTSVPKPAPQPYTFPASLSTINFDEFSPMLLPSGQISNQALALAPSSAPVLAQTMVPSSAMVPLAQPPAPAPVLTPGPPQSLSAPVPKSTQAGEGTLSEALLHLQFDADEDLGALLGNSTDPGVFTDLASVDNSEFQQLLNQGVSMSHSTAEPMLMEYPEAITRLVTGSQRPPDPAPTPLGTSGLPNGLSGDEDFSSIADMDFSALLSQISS
Summary of the method: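 Cells were pretreated at 12.5-50 µM, then stimulated with LPS (1 µg/mL) for 2 h. Nuclear and cytoplasmic fractions were prepared with an extraction kit and blotted for NF-κB p65 (1:1000). β-actin was the cytoplasmic loading control and lamin the nuclear one. At least three independent experiments in duplicate.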

[7] = system: RAW264.7; experiment: Antiinflammatory activity against LPS-induced mouse RAW264.7 cells assessed as downregulation of iNOS expression preincubated for 4 hrs followed by LPS stimulation for 24 hrs by Western blot analysis; assay type: functional, cell-based
Summary of the method: (§1)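 Cells serum-starved overnight, pretreated at 12.5-50 µM, then stimulated with LPS 1 µg/mL for 24 h. Whole-cell lysates were made in RIPA buffer with protease and phosphatase inhibitors, and 30 µg protein was loaded. Blots used iNOS (1:500) or COX-2 (1:10000) antibodies with HRP secondary and ECL detection. Signals were normalised to β-actin and expressed as fold of control. At least three independent experiments, each in duplicate.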

[8] = target: MAP kinase p38 (Mus musculus) (UniProt P47811+O08911+Q9WUI1+Q9Z1B7); experiment: Effect of p38 phosphorylation in LPS-induced mouse RAW264.7 cells preincubated with the compound followed by LPS-stimulation for 45 mins by Western blot analysis; assay type: cell-based
[9] = system: RAW264.7; experiment: Antiinflammatory activity against LPS-induced mouse RAW264.7 cells assessed as downregulation of COX2 expression preincubated for 4 hrs followed by LPS stimulation for 24 hrs by Western blot analysis; assay type: functional, cell-based; summary of the method: as §1
[10] = Solubility in water at pH 6.8; assay type: physicochemical
[11] = system: RAW264.7; experiment: Cytotoxicity against mouse RAW264.7 cells assessed as cell viability up to 50 uM by MTT assay; assay type: cell-based
Summary of the method: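 MTT assay after 12.5-50 µM treatment with LPS stimulation for 24 h. Medium was replaced, then MTT was added to a final 0.5 mg/mL and incubated 4 h at 37 °C. Formazan was dissolved in DMSO and absorbance read at 570 nm. At least three independent experiments in duplicate.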

[12] = Solubility in water at pH 7.4; assay type: physicochemical
[13] = Lipophilicity, logP of the compound; assay type: physicochemical; details: octanol/water
[14] = system: Mus musculus; experiment: Acute toxicity in ip dosed Kunming mouse assessed as mortality after 7 days by Bliss method; assay type: organism-based; details: in vivo, 168 h
[15] = system: Mus musculus; experiment: Acute toxicity in po dosed Kunming mouse after 14 days by Bliss method; details: in vivo, 336 h
[16] = Solubility in water at pH 1.2; assay type: physicochemical
[17] = (§2) Acute toxicity in ip dosed Kunming mouse after 14 days by Bliss method; assay type: organism-based; details: Kunming, in vivo
[18] = system: Mus musculus; experiment: as §2; assay type: organism-based; details: in vivo, 336 h

SMILES | inhibition at 50 µM [1] | also measured
COc1cc(OC)cc([C@@H]2C(=O)c3cc(OC)cc(OC)c3[C@H]2c2ccc(C)cc2)c1 | 83.3% | 
COc1ccc([C@@H]2C(=O)c3ccc(OC)cc3[C@H]2C2CCCCC2)cc1 (relative stereo) | 85.7% | 
COc1ccc(C2C(=O)c3ccc(OC)cc3C2c2ccccc2)cc1 (single isomer, unassigned; (+)) [listing 1 of 2 here] |  | pIC50 ([2]; raw264.7): 4.63
COc1ccc([C@@H]2C(=O)c3ccc(OC)cc3[C@H]2c2cc(OC)cc(OC)c2)cc1 (relative stereo) | 51.6% | 
COc1ccc([C@@H]2C(=O)c3ccc(OC)cc3[C@H]2c2ccc(OC(F)(F)F)cc2)cc1 (relative stereo) | 76.3% | 
COc1cc(OC)cc([C@@H]2C(=O)c3cc(OC)cc(OC)c3[C@H]2c2ccc3ccccc3c2)c1 (relative stereo) | 47.4% | 
COc1cc(OC)cc(C2C(O)c3cc(OC)cc(OC)c3C2c2ccccc2)c1 (configuration not stated) | 76.3% | 
COc1cc(OC)cc([C@@H]2C(=O)c3cc(OC)cc(OC)c3[C@H]2c2ccc(F)cc2)c1 (relative stereo) | 77.3% | 
COc1ccc([C@@H]2C(=O)c3ccc(OC)cc3[C@H]2c2ccc(C)cc2)cc1 (relative stereo) | 47.4% | 
COc1cc(OC)cc([C@@H]2c3c(OC)cc(OC)cc3C(=O)[C@H]2c2cc(OC)cc(OC)c2)c1 (relative stereo) | 59.4% | 
COc1cc(OC)cc([C@@H]2C(=O)c3cc(OC)cc(OC)c3[C@H]2c2ccc(O)cc2)c1 (relative stereo) | 65.6% | 
COc1ccc([C@@H]2c3c(OC)cc(OC)cc3C(=O)[C@H]2c2cc(OC)cc(OC)c2)cc1 (relative stereo) | 61% | 
COc1cc(OC)cc([C@@H]2C(=O)c3cc(OC)cc(OC)c3[C@H]2c2cccc(F)c2)c1 (relative stereo) | 65.7% | 
COc1ccc([C@@H]2C(=O)c3ccc(OC)cc3[C@H]2c2ccc3ccccc3c2)cc1 (relative stereo) | 58.7% | 
COc1cc(OC)cc([C@@H]2C(=O)c3cc(OC)cc(OC)c3[C@H]2c2ccc(OCc3ccccc3)cc2)c1 (relative stereo) | 65.8% | 
COc1ccc(C2C(=O)c3ccc(OC)cc3C2c2ccccc2)cc1 (single isomer, unassigned; (+)) [listing 2 of 2 here] |  | inhibition [2]: Dose-dependent effect
COc1cc(OC)cc([C@@H]2C(=O)c3cc(OC)cc(OC)c3[C@H]2c2ccc(OC(F)(F)F)cc2)c1 (relative stereo) | 65.6% | 
COc1ccc([C@@H]2c3cc(OC)ccc3C(=O)[C@H]2c2ccc(OC)cc2)cc1 (relative stereo) | 79.3% | 

SMILES | inhibition at 50 µM [1] | also measured
CCOc1ccc([C@@H]2c3c(OC)cc(OC)cc3C(=O)[C@H]2c2cc(OC)cc(OC)c2)cc1 (relative stereo) | 80.9% | 
COc1ccc(C2C(=O)c3ccc(OC)cc3C2c2ccccc2)cc1 (racemic) [listing 1 of 2 here] |  | Activity [3]: Dose-dependent effect; Activity [4]: inactive; inhibition [5]: Dose-dependent effect; inhibition [6]: Dose-dependent effect; Activity [7]: Dose-dependent effect; Activity [8]: inactive; inhibition [2]: Dose-dependent effect; Activity [9]: Dose-dependent effect
COc1ccc([C@@H]2C(=O)c3ccc(OC)cc3[C@H]2c2ccc(C(F)(F)F)cc2)cc1 (relative stereo) | 80% | 
COc1ccc(C2C(=O)c3ccc(OC)cc3C2c2ccccc2)cc1 (single isomer, unassigned; (-)) [listing 1 of 2 here] |  | inhibition [2]: Dose-dependent effect
COc1ccc(C2C(=O)c3ccc(OC)cc3C2c2ccccc2)cc1 (racemic) [listing 2 of 2 here] | 87.6% | solubility [10]: 68.7 µg/mL (≈ 199 µM); Activity [11]: Non-toxic; solubility [12]: 46.5 µg/mL (≈ 135 µM); logP [13]: 1.77; Activity [14]: Toxic; Activity [15]: Dose-dependent effect; pIC50 ([2]; Mus musculus, RAW264.7): 4.63; solubility [16]: 38.3 µg/mL (≈ 111 µM); LD50 at 336 h [17]: 275 mg/kg
CCOC(=O)[C@@H]1c2c(OC)cc(OC)cc2C(=O)[C@H]1c1cc(OC)cc(OC)c1 (relative stereo) | 64.6% | 
CCOc1ccc([C@@H]2c3cc(OC)ccc3C(=O)[C@H]2c2ccc(OC)cc2)cc1 (relative stereo) | 84.4% | 
COc1cc(OC)cc([C@@H]2C(=O)c3cc(OC)cc(OC)c3[C@H]2C2CCCCC2)c1 (relative stereo) | 77.3% | 
COc1cc(OC)cc([C@@H]2C(=O)c3cc(OC)cc(OC)c3[C@H]2Cc2ccccc2)c1 (relative stereo) | 86.9% | 
COc1cc(OC)cc([C@@H]2C(=O)c3cc(OC)cc(OC)c3[C@H]2c2ccc(-c3ccccc3)cc2)c1 (relative stereo) | 73.9% | 
COc1ccc([C@@H]2C(=O)c3ccc(OC)cc3[C@H]2c2ccc(-c3ccccc3)cc2)cc1 (relative stereo) | 57.5% | 
COc1ccc(C2C(=O)c3ccc(OC)cc3C2c2ccccc2)cc1 (single isomer, unassigned; (-)) [listing 2 of 2 here] |  | pIC50 ([2]; raw264.7): 4.63; LD50 [18]: 275 mg/kg
COc1cc(OC)cc([C@@H]2C(=O)c3cc(OC)cc(OC)c3[C@H]2c2ccccc2)c1 (relative stereo) | 69.2% | 
COc1cc(OC)cc([C@@H]2C(=O)c3cc(OC)cc(OC)c3[C@H]2c2ccc(C(F)(F)F)cc2)c1 (relative stereo) | 71.8% | 
COc1ccc([C@@H]2C(=O)c3ccc(OC)cc3[C@H]2c2cccc(F)c2)cc1 (relative stereo) | 80% | 
Oc1ccc(/C=C/c2cc(O)cc(O)c2)cc1 [RESVERATROL] | 35% | 
COc1ccc([C@@H]2C(=O)c3ccc(OC)cc3[C@H]2c2ccc(F)cc2)cc1 | 85.9% | 
